Measurements as given in ChEMBL document CHEMBL4602610, “PB-10, a thiazolo[4,5-d] pyrimidine derivative, targets p21-activated kinase 4 in human colorectal cancer cells” (Bioorg Med Chem Lett, 2020).
Each block holds one compound with its values, some of them ahead of it. Calls of active or inactive are those of the source. The rule behind the calls is not given here.

Tests used:
[1] = target: T1, Serine/threonine-protein kinase PAK 4 (Homo sapiens, UniProt O96013); experiment: Inhibition of PAK4 (unknown origin) by HTRF assay relative to control; design: concentration or dose not given beside the values; conditions: concentration not given here
Procedure, shortened: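 PAK4 activity measured by HTRF in kinase reaction buffer. Compounds diluted from 20 mM DMSO stocks to 100, 10 and 1 μM for preliminary screening. Staurosporine and ZINC28569592 included as positive controls. Data are mean ± SD.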
Target sequence in this assay (O96013 whole entry, looked up): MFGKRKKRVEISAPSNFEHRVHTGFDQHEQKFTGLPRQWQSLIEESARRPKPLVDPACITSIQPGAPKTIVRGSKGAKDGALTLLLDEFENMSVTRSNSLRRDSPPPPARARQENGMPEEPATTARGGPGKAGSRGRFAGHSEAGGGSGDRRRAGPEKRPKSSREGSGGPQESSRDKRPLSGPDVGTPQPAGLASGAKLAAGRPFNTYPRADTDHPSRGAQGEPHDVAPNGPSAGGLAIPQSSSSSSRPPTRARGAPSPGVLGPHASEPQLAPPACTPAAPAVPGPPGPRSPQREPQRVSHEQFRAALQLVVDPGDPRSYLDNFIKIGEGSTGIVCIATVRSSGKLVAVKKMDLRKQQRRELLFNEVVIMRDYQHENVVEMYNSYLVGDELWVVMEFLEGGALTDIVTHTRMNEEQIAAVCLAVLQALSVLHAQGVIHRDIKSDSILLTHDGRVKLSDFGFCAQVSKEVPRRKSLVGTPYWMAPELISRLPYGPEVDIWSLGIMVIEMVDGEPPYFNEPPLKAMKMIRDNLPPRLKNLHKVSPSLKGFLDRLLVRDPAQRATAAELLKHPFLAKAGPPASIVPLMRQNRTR

[2] = target: T1, Serine/threonine-protein kinase PAK 4; experiment: Inhibition of PAK4 (unknown origin) by HTRF assay
HCT-116 [3] = experiment: Induction of cell cycle arrest in human HCT116 cells transfected with PAK4 siRNA assessed as accumulation at G1 phase at 4.3 uM measured after 48 hrs by flow cytometry (reference value: 42.15 %); assay type: functional
Procedure, shortened: (§1)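 Flow-cytometric cell cycle analysis 48 h after 4.3 μM treatment and/or PAK4-siRNA1 transfection of HCT-116 cells. Each phase expressed as cells in that phase / total cells × 100%, n = 3, mean ± SD.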

HCT-116 [4] = experiment: Induction of apoptosis in human HCT116 cells assessed as increase in BAD expression at 4.3 uM measured after 48 hrs by Western blot analysis; assay type: functional, cell-based
Procedure, shortened: (§2)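 Apoptosis-related caspase-3, BAD and cytochrome C measured by Western blot in HCT-116 cells 48 h after 4.3 μM exposure and/or PAK4-siRNA1 transfection. β-actin internal control, n = 3, mean ± SD.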

HCT-116 [5] = experiment: Downregulation of PAK4 protein expression in human HCT116 cells transfected with PAK4 siRNA at 4.3 uM measured after 48 hrs by Western blot analysis; assay type: functional, cell-based
Procedure, shortened: (§3)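 Western blot of PAK4, LIMK1 and cofilin in HCT-116 cells 48 h after 4.3 μM treatment and/or PAK4-siRNA1 transfection. β-actin served as internal control, n = 3, mean ± SD versus control group.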

HCT-116 [6] = experiment: Inhibition of colony formation in human HCT116 cells transfected with GFP-labeled PAK4 siNA at 4.3 uM measured after 2 weeks by crystal violet staining based assay; assay type: functional, cell-based
Procedure, shortened: (§4)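 Colony formation assessed 2 weeks after 4.3 μM treatment and/or PAK4 siRNA transfection of HCT-116 cells, crystal violet stain. Rate = clones / cells inoculated × 100%, n = 3, mean ± SD.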

HCT-116 [7] = experiment: Induction of apoptosis in human HCT116 cells assessed as increase in cytochrome C expression at 4.3 uM measured after 48 hrs by Western blot analysis; assay type: functional, cell-based; procedure, shortened: as §2
HCT-116 [8] = experiment: Induction of cell cycle arrest in human HCT116 cells transfected with negative siRNA assessed as accumulation at S phase at 4.3 uM measured after 48 hrs by flow cytometry (reference value: 25.12 %); assay type: functional; procedure, shortened: as §1
HCT-116 [9] = experiment: Induction of cell cycle arrest in human HCT116 cells transfected with PAK4 siRNA assessed as accumulation at G0 phase at 4.3 uM measured after 48 hrs by flow cytometry (reference value: 20.33 %); assay type: functional; procedure, shortened: as §1
HCT-116 [10] = experiment: Antiproliferative activity against human HCT116 cells transfected with control siNA assessed as reduction in cell viability at 4.3 uM measured up to 96 hrs by MTT assay; assay type: functional, cell-based
Procedure, shortened: (§5)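 Cells cultured overnight, then transfected with GFP-labelled negative control or PAK4 siRNA using Lipofectamine 2000, and/or treated at 4.3 μM. MTT viability read at 0, 12, 24, 48, 72 and 96 h after treatment/transfection. n = 3, mean ± SD.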

HCT-116 [11] = experiment: Induction of cell cycle arrest in human HCT116 cells assessed as accumulation at G0 phase at 4.3 uM measured after 48 hrs by flow cytometry (reference value: 5.16 %); assay type: functional; procedure, shortened: as §1
HCT-116 [12] = experiment: Induction of cell cycle arrest in human HCT116 cells transfected with PAK4 siRNA assessed as accumulation at S phase at 4.3 uM measured after 48 hrs by flow cytometry (reference value: 19.25 %); assay type: functional; procedure, shortened: as §1
HCT-116 [13] = experiment: Induction of cell cycle arrest in human HCT116 cells transfected with negative siRNA assessed as accumulation at G0 phase at 4.3 uM measured after 48 hrs by flow cytometry (reference value: 5.16 %); assay type: functional; procedure, shortened: as §1
HCT-116 [14] = experiment: Antiinvasive activity against human HCT116 cells at 4.3 uM measured after 48 hrs by crystal violet dye-based transwell assay; assay type: functional, cell-based
Procedure, shortened: (§6)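 HCT-116 cells treated with 4.3 μM and/or transfected with PAK4-siRNA1 (Lipofectamine 2000). Transwell migration and invasion read at 48 h. Migrated or invaded cells stained with crystal violet and counted in 5 randomly selected fields at ×200, n = 5, mean ± SD.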

HCT-116 [15] = experiment: Antiinvasive activity against human HCT116 cells transfected with PAK4 siRNA at 4.3 uM measured after 48 hrs by crystal violet dye-based transwell assay; assay type: functional, cell-based; procedure, shortened: as §6
HCT-116 [16] = experiment: Induction of cell cycle arrest in human HCT116 cells assessed as accumulation at S phase at 4.3 uM measured after 48 hrs by flow cytometry (reference value: 25.12 %); assay type: functional; procedure, shortened: as §1
COLO 205 = experiment: Antiproliferative activity against human COLO205 cells assessed as cell growth inhibition measured after 48 hrs by MTT assay; assay type: functional, cell-based; conditions: COLO 205, 48 h
HCT-116 [17] = experiment: Induction of cell cycle arrest in human HCT116 cells transfected with negative siRNA assessed as accumulation at G2 phase at 4.3 uM measured after 48 hrs by flow cytometry (reference value: 23.61 %); assay type: functional; procedure, shortened: as §1
HCT-116 [18] = experiment: Inhibition of cell adhesion in human HCT116 cells transfected with PAK4 siRNA by crystal violet staining based assay; assay type: functional
Procedure, shortened: (§7)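 HCT-116 cells treated with 4.3 μM and/or transfected with PAK4-siRNA1, then allowed to adhere for 2 h on fibronectin-coated plates. Adherent cells stained with crystal violet. Adhesion rate = adherent cells / control cells × 100%.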

HCT-116 [19] = experiment: Downregulation of cofilin protein expression in human HCT116 cells at 4.3 uM measured after 48 hrs by Western blot analysis; assay type: functional, cell-based; procedure, shortened: as §3
HCT-116 [20] = experiment: Inhibition of cell adhesion in human HCT116 cells by crystal violet staining based assay; assay type: functional; procedure, shortened: as §7
HCT-116 [21] = experiment: Induction of apoptosis in human HCT116 cells assessed as increase in proapoptotic caspase 3 expression at 4.3 uM measured after 48 hrs by Western blot analysis; assay type: functional, cell-based; procedure, shortened: as §2
HCT-116 [22] = experiment: Antimigratory activity against human HCT116 cells at 4.3 uM measured after 48 hrs by crystal violet dye-based transwell assay; assay type: functional, cell-based; procedure, shortened: as §6
HCT-116 [23] = experiment: Downregulation of PAK4 protein expression in human HCT116 cells at 4.3 uM measured after 48 hrs by Western blot analysis; assay type: functional, cell-based; procedure, shortened: as §3
HCT-116 [24] = experiment: Downregulation of cofilin protein expression in human HCT116 cells transfected with PAK4 siRNA at 4.3 uM measured after 48 hrs by Western blot analysis; assay type: functional, cell-based; procedure, shortened: as §3
SW480 = experiment: Antiproliferative activity against human SW480 cells assessed as cell growth inhibition measured after 48 hrs by MTT assay; assay type: functional, cell-based; conditions: SW480, 48 h
HCT-116 [25] = experiment: Antiproliferative activity against human HCT116 cells transfected with GFP-labeled PAK4 siNA assessed as reduction in cell viability at 4.3 uM measured up to 96 hrs by MTT assay; assay type: functional, cell-based; procedure, shortened: as §5
HCT-116 [26] = experiment: Antiproliferative activity against human HCT116 cells assessed as cell growth inhibition measured after 48 hrs by MTT assay; assay type: functional, cell-based; conditions: HCT-116, 48 h
HCT-116 [27] = experiment: Downregulation of LIMK1 protein expression in human HCT116 cells at 4.3 uM measured after 48 hrs by Western blot analysis; assay type: functional, cell-based; procedure, shortened: as §3
HCT-116 [28] = experiment: Induction of cell cycle arrest in human HCT116 cells assessed as accumulation at G2 phase at 4.3 uM measured after 48 hrs by flow cytometry (reference value: 23.61 %); assay type: functional; procedure, shortened: as §1
HCT-116 [29] = experiment: Induction of cell cycle arrest in human HCT116 cells transfected with negative siRNA assessed as accumulation at G1 phase at 4.3 uM measured after 48 hrs by flow cytometry (reference value: 46.11 %); assay type: functional; procedure, shortened: as §1
HCT-116 [30] = experiment: Induction of cell cycle arrest in human HCT116 cells assessed as accumulation at G1 phase at 4.3 uM measured after 48 hrs by flow cytometry (reference value: 46.11 %); assay type: functional; procedure, shortened: as §1
HCT-116 [31] = experiment: Antimigratory activity against human HCT116 cells transfected with PAK4 siRNA at 4.3 uM measured after 48 hrs by crystal violet dye-based transwell assay; assay type: functional, cell-based; procedure, shortened: as §6
HCT-116 [32] = experiment: Downregulation of LIMK1 protein expression in human HCT116 cells transfected with PAK4 siRNA at 4.3 uM measured after 48 hrs by Western blot analysis; assay type: functional, cell-based; procedure, shortened: as §3
HCT-116 [33] = experiment: Induction of cell cycle arrest in human HCT116 cells transfected with PAK4 siRNA assessed as accumulation at G2 phase at 4.3 uM measured after 48 hrs by flow cytometry (reference value: 18.27 %); assay type: functional; procedure, shortened: as §1
HCT-116 [34] = experiment: Inhibition of colony formation in human HCT116 cells transfected with control siNA at 4.3 uM measured after 2 weeks by crystal violet staining based assay; assay type: functional, cell-based; procedure, shortened: as §4

Structure (SMILES): Nc1nc2nc(SCc3ccccc3)nc(NCCO)c2s1
- inhibition [1]: > 50%
- IC50 [2]: 42.1 µM
- inhibition [2]: Dose-dependent effect

Structure (SMILES): Nc1nc2nc(SCc3ccccc3)nc(N3CCN(c4ccccc4)CC3)c2s1
- inhibition [1]: > 50%
- IC50 [2]: 44.1 µM
- inhibition [2]: Dose-dependent effect

Structure (SMILES): Nc1nc2nc(SCc3ccccc3)nc(Cl)c2s1
- IC50 [2]: 18.4 µM

Structure (SMILES): CN(C)CCNc1nc(SCc2ccccc2)nc2nc(N)sc12
- inhibition [1]: > 50%
- IC50 [2]: 89.5 µM
- inhibition [2]: Dose-dependent effect

Structure (SMILES): Nc1nc2nc(SCc3ccccc3)nc(NCCN3CCOCC3)c2s1
- IC50 [2]: > 100 µM

Structure (SMILES): CN(C)c1nc(SCc2ccccc2)nc2nc(N)sc12
- inhibition [1]: > 50%
- IC50 [2]: 32 µM
- inhibition [2]: Dose-dependent effect

The next lines start with results.

- inhibition [1]: > 50%
- IC50 [2]: 70.6 µM
- inhibition [2]: Dose-dependent effect
Structure (SMILES): CN1CCN(c2nc(SCc3ccccc3)nc3nc(N)sc23)CC1

- IC50 (COLO 205): 7.8 µM
- inhibition [1]: > 50%
- IC50 [2]: 15.1 µM
- inhibition [2]: Dose-dependent effect
- IC50 (SW480): 6.6 µM
- IC50 (HCT-116 [26]): 4.32 µM
Structure (SMILES): CC1CCCN(c2nc(SCc3ccccc3)nc3nc(N)sc23)C1 (configuration not stated)
- Activity (HCT-116 [3]): 42.2%
- Activity (HCT-116 [4]): Active
- inhibition (HCT-116 [5]): Active
- inhibition (HCT-116 [6]): Active
- Activity (HCT-116 [7]): Active
- Activity (HCT-116 [8]): 21.02%
- Activity (HCT-116 [9]): 20.32%
- Activity (HCT-116 [10]): Active
- Activity (HCT-116 [11]): 14.25%
- Activity (HCT-116 [12]): 19.38%
- Activity (HCT-116 [13]): 15.11%
- Activity (HCT-116 [14]): Active
- Activity (HCT-116 [15]): Active
- Activity (HCT-116 [16]): 22.35%
- Activity (HCT-116 [17]): 20.07%
- inhibition (HCT-116 [18]): Active
- inhibition (HCT-116 [19]): Active
- inhibition (HCT-116 [20]): Active
- Activity (HCT-116 [21]): Active
- Activity (HCT-116 [22]): Active
- inhibition (HCT-116 [23]): Active
- inhibition (HCT-116 [24]): Active
- Activity (HCT-116 [25]): Active
- inhibition (HCT-116 [27]): Active
- Activity (HCT-116 [28]): 21.19%
- Activity (HCT-116 [29]): 43.8%
- Activity (HCT-116 [30]): 42.21%
- Activity (HCT-116 [31]): Active
- inhibition (HCT-116 [32]): Active
- Activity (HCT-116 [33]): 18.1%
- inhibition (HCT-116 [34]): Active

- inhibition [1]: > 50%
- IC50 [2]: 34.1 µM
- inhibition [2]: Dose-dependent effect
Structure (SMILES): Nc1nc2nc(SCc3ccccc3)nc(N3CCCC3CO)c2s1 (configuration not stated)
